Assay results reported in ChEMBL document CHEMBL4513216, “Probing the Open Global Health Chemical Diversity Library for Multistage-Active Starting Points for Next-Generation Antimalarials” (ACS Infect Dis, 2020).

Assay: Toxicity liver stage against HepG2, at 10uM
Assay type: cell-based
Design: test concentration 10 uM, cell line HepG2-A16-CD81EGFP
Settings: human, HepG2-A16-CD81EGFP cells; read-out: INHIBITION
Method in brief: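 Uninfected HepG2-A16-CD81EGFP cells, 3 × 10^3 per well, 1536-well, plated on prespotted compound at 10 μM final, parasite-free screening media added to match infected plates; puromycin 10 μM positive, DMSO 0.5% negative; run in parallel with 48 h PbLuc assay at 37 °C, 5% CO2; viability by CellTiter-Glo luminescence, normalized to controls.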

| SMILES | cytotoxicity at 10 µM [%] |
| --- | --- |
| Fc1ccc(OCc2nnc([C@H]3CCN(Cc4ccncc4)C3)o2)cc1 | -1.81 |
| Cc1cccc(CN2C[C@@H]3CN(C4CCOCC4)C[C@@H]3C2=O)c1 | -130 |
| CCC(CC)C(=O)N1CCC2(CC1)c1ccccc1[C@@H](OC)[C@@H]2O | 6.75 |
| CN1CCC2(C=C(C(=O)N3CCCC3)c3ccccc32)CC1 | 1.97 |
| CC(C)CN1CCS(=O)(=O)[C@@H]2CCN(S(=O)(=O)C3CC3)CC[C@@H]21 | 7.8 |
| CN(C)C(=O)N[C@H]1CN(C2CCOCC2)[C@@H]2CCCO[C@H]12 | -1.86 |
| CO[C@H]1CCN(S(=O)(=O)c2cccs2)[C@H]1Cc1ccncc1 | -75 |
| Cn1ccc2c(cnc3nc(-c4ccncc4)nn32)c1=O | -4.17 |
| O=S(=O)(NCC(c1ccsc1)N1CCCCCC1)c1cccs1 (centres undefined) | 2 |
| COCCN1CCC2(CCN(C(=O)c3ccc(F)cc3)CC2)C1=O | 2.85 |
| COc1ccc(C(=O)N2CCCS2(=O)=O)cc1 | -1.88 |
| CCNC(=O)[C@@H]1C[C@H](N)CN1Cc1ccc(Sc2ccc(C)cc2)o1 | -48.3 |
| O=C1C(NS(=O)(=O)c2cc(F)cc(F)c2)CCN1Cc1ccccc1 (centres undefined) | -10 |
| CCCC(=O)NCCCn1ncc2c(C)cccc21 | 8.6 |
| Cc1nc(CN2CCC3(CCN(Cc4cnn(C)c4)C3)C2=O)cs1 (centres undefined) | 6.81 |
| Cc1ccc(F)cc1C(=O)N1CCOCC12CCCC2 | -8.68 |
| O=C(NCCc1cccs1)[C@]12COC[C@H]1CN(C1CCOCC1)C2 | -116 |
| COc1ncccc1CN1CCC2(CC1)COCCN2C | 16.6 |
| Cc1ccnc2c1NC(=O)CN2C(=O)CCC(F)(F)F | -15 |
| CC(C)(C)OC(=O)NCCC(=O)NCC(O)c1cccc(F)c1 (centres undefined) | -2.48 |
| COc1ccc(CN2CCCn3cnc(COC(C)C)c3C2)cc1 | -74.9 |
| COC(=O)CNC(=O)c1nc(Cl)sc1C(C)C | 1.34 |

| SMILES | cytotoxicity at 10 µM [%] |
| --- | --- |
| CC(C)N(C(=O)c1ccnc(OCC(F)(F)F)c1)c1cccnc1 | 8.05 |
| CNC(=O)C1CN(Cc2ccc(C#N)cc2F)c2ccccc2O1 (centres undefined) | 9.44 |
| O=C(c1cnccn1)N1CCN2C[C@H](OCC3CC3)C[C@H]2C1 | 2.92 |
| Cc1ccc(-c2ccc(C(=O)NCC(N)=O)c(F)c2)cc1 | -0.758 |
| COc1ccc(-n2ncc(C(=O)NCC3COC(C)(C)O3)c2N)cc1 (centres undefined) | 3.97 |
| COCCN1CCC(c2cncc(N(C)C)n2)CC1 | -25.5 |
| Clc1cc(N2CCN(C3CCOCC3)CC2)nc2[nH]ccc12 | -3.96 |
| CCS(=O)(=O)NCCCNc1ncnc2cc(F)c(F)cc12 | 9.29 |
| CN1CCN(C)C(CNc2c(C#N)cnc3ccc(Cl)cc23)C1 (centres undefined) | -4.58 |
| CN1CCCCC12CCN(c1nncs1)C2 (centres undefined) | 7.1 |
| COc1ccccc1OCCNc1snc(Cl)c1C#N | 20.5 |
| CCc1c(NCc2ccc(F)cc2)cnn1CC(C)C | 3.66 |
| O=C(O)CCCC(=O)N1CCC(c2noc3cc(F)ccc23)CC1 | -4.66 |
| COC(=O)c1ccc(F)c(S(=O)(=O)Nc2ccc(C(N)=O)cc2)c1 | 3.63 |
| O=C1NCc2ccccc2CC12CCCN(CCCc1ccccc1)C2 (centres undefined) | 10.3 |
| CC(C)CNC(=O)c1nnsc1-c1ccccc1 | 10.3 |
| COC(=O)CN1Cc2cc3c(cc2NCCC1=O)OCO3 | -8.1 |
| COCCOCC(=O)N(C)Cc1ccc(OCc2cccs2)cc1 | 4.38 |
| Cc1noc(C)c1CN1CC[C@H](OCC2CC2)[C@@H](Cc2ccccc2)C1 | -65.8 |
| COCCNC(=O)[C@H]1C[C@@H]2CCN(CCc3ccccc3)C[C@@H]2O1 | -74.5 |
| O=C(CCc1cccc(F)c1F)N1CCN(Cc2ccco2)CC1 | -11.5 |
| O=C1[C@@H]2CCN(CC3CC3)C[C@@H]2OCCN1c1ccsc1 | 10.5 |

| SMILES | cytotoxicity at 10 µM [%] |
| --- | --- |
| O=c1c(CN2CCCCC2)coc2ccc(Cl)cc12 | -2.56 |
| c1csc(-c2nc(CN3CCn4c(nnc4C4CC4)C3)co2)c1 | 7.17 |
| Cc1nc(CN(C)C2CCN(CCc3cccs3)C2)no1 (centres undefined) | 6.03 |
| Cc1cnc(N2CCCC3(CCCN(C)C3)C2)nc1 (centres undefined) | -11.8 |
| Cc1cc(C)n2c(CCCNS(=O)(=O)c3ccc(F)cc3)nnc2n1 | 2.38 |
| COc1ccc(C(CC(=O)O)NC(=O)c2cc(C)on2)cc1 (centres undefined) | 5.12 |
| COCCN1CCN(C)C2(CCN(C(=O)c3ccnnc3)CC2)C1=O | 11.6 |
| CC(C)C[C@H](NC(=O)NC1CCS(=O)(=O)C1)C(=O)NCc1cccnc1 (some centres undefined) | 0.948 |
| CNc1ncc(CN2CCC(c3nnsc3S(C)(=O)=O)CC2)cn1 | -0.085 |
| COc1cc(N2CC3(CCN(S(=O)(=O)C4CC4)C3)C2)ncn1 | 7.34 |
| CN(CCNC(=O)NCc1ccncc1)C1CCCC1 | -2.95 |
| CN(C)c1ccccc1C(=O)N1CCCC(c2ccc(C(=O)O)cc2)C1 (centres undefined) | 16.2 |
| O=c1cc(N2CCNCC2)cnn1CCc1ccc(F)cc1 | -8.76 |
| Cc1cc(-c2ccccc2C(=O)O)nc(C2CCCN2S(C)(=O)=O)n1 (centres undefined) | -3.67 |
| O=C(Nc1cccnc1)N1CCC(n2ccc(C(F)(F)F)n2)CC1 | -6.08 |
| O=C(CCc1ccsc1)NCC1CCN(Cc2cccs2)CC1 | 12.9 |
| CNS(=O)(=O)Cc1ccc(CNc2ccc(C#N)cn2)cc1 | -6.87 |
| O=C(NCCN1CCc2ccccc2C1)c1scnc1Cl | -4.84 |
| COc1ccc(CC(=O)N2C[C@H]3CN(Cc4ccccn4)C[C@H]3C2)cc1 | 3.5 |
| O=S(=O)(CCO)CCc1ccccc1Cl | 7.21 |
| Cc1c(C)c(C)c2[nH]c(-c3cn(C4CCNCC4)nn3)nc2c1C | -0.966 |
| O=C(Nc1ccccc1C(=O)N1CCCC1)NC1CCOCC1 | -3.27 |

| SMILES | cytotoxicity at 10 µM [%] |
| --- | --- |
| O=C1NCC[C@]12CN(CC1CCOCC1)C[C@H]2c1ccccc1 | 6.59 |
| COc1ccc(-n2c(CCC(=O)O)nc3ccccc32)cc1CO | -0.334 |
| Cn1cc(CN2CC[C@H]3O[C@H](C(=O)NCc4ccco4)CC[C@H]32)cn1 | -1.85 |
| COC(=O)CCn1ccc(=O)c2cc(OC)ccc21 | 3.88 |
| Cc1ccc(C(=O)N2C[C@@H]3COC[C@]3(COCc3cccnc3)C2)cn1 | 0.719 |
| O=S(=O)(NCc1cn2ccccc2n1)N1CCOCC1 | 2.69 |
| Cc1ncc(CNC(=O)CCc2c(C)noc2C)c(C2CCCN2C)n1 (centres undefined) | -8.86 |
| CC(C)(C)NC(=O)C1CSCN1S(=O)(=O)c1cccc(F)c1 (centres undefined) | -16.7 |
| CCOC(=O)[C@]12CCCN(Cc3nccs3)C[C@H]1CN(CCN(C)C)C2 | -9.82 |
| COCC(=O)N1CCC2(CCc3ccc(F)cc32)CC1 | -148 |
| Cc1ccc(C(NCC(=O)N2CCNC(=O)C2)C(F)(F)F)cc1 (centres undefined) | -8.3 |
| Cc1ccc(N2CCCC(NC(=O)CCc3ccccn3)C2=O)cc1 (centres undefined) | -2.16 |
| COc1cccc(C(=O)N2CCCCC2CNC(N)=O)c1 (centres undefined) | -7.03 |
| CCS(=O)(=O)N1C[C@@H]2CN(Cc3cccs3)CCO[C@@H]2C1 | -138 |
| Cc1cccc(NC2CCN(C(=O)Nc3ccc(F)c(F)c3)CC2)n1 | 9.59 |
| N#Cc1cnc(NCc2ccc(C(=O)NC3CC3)cc2)c(Cl)c1 | -0.18 |
| COCCN1CCC(CNC(=O)C2(c3cccc(Cl)c3)CC2)C1 (centres undefined) | -6.63 |
| COc1cccc2ccn(CC(=O)NCC(C)C)c12 | -36.5 |
| CCN(Cc1ccccc1)C(=O)CCN1C[C@@H](C(=O)O)[C@H](C2CC2)C1 | 6.94 |
| Cc1ccc(S(=O)(=O)N2CC[C@@H]3C[C@H](NC(=O)c4ccncc4)[C@@H]32)cc1 | 0.385 |
| Cc1cccc(CN2CC[C@H]3OCC[C@@]3(C(=O)N3CCCO3)C2)n1 | 0.886 |
| O=C(CC1CCCC1)N1CCC2(CC1)[C@H](O)C[C@@H]2O | 2.3 |

| SMILES | cytotoxicity at 10 µM [%] |
| --- | --- |
| COc1ncccc1CNC(=O)Nc1cccnc1N1CCCC1 | -10.4 |
| CCC(=O)N1CCCC(c2nc(-c3cccnn3)no2)C1 (centres undefined) | -6.45 |
| Cc1cnn(CC2CCCN2C(=O)Cc2c(C)noc2C)c1 (centres undefined) | 0.983 |
| CN(C)CCNC(=O)CC1CCN(c2cccnn2)CC1 | 6.04 |
| Cc1ccc(CNC(=O)NCCCn2nc3ccccn3c2=O)s1 | -2.09 |
| Cc1ccc(C(=O)N2CCC3(CC2)NC(=O)CC3c2ccccc2)cn1 (centres undefined) | -2.47 |
| CN(C)S(=O)(=O)N1C[C@H]2CC[C@@H](C1)N(Cc1ccc3c(c1)OCCO3)C2 | 4.52 |
| Cc1cnc(CN(C)C2CCN(Cc3sc(C)nc3C)C2)o1 (centres undefined) | 3.45 |
| CC(C)N(Cc1cccnc1)C(=O)CSc1ccc(C#N)cc1 | 3.18 |
| c1cc(CN2CCC3(CC2)COC(COCC2CC2)C3)cs1 (centres undefined) | -0.272 |
| CC(C)N1CCO[C@H]2CN(Cc3cc[nH]n3)C[C@H]21 | -108 |
| O=C(CNC(=O)c1ccccc1F)NCc1ccccn1 | -0.575 |
| Cc1cccc(C(=O)N2CCN(CCC(C)C)CC2)n1 | -3.53 |
| CC(=O)N1CCC(c2n[nH]cc2-c2ccnc(N)c2)C1 (centres undefined) | 0.355 |
| O=C1c2cccnc2OC(CN2CCOCC2)CN1Cc1cccs1 (centres undefined) | -3.35 |
| Cc1ccc(-c2nc(C3CCN(C(=O)c4ccn(C)n4)CC3)no2)cn1 | -2.81 |
| CN1CC(=O)N(c2cccc(F)c2)CC12CCN(Cc1ccncc1)C2 (centres undefined) | 5.69 |
| CC(C)(C)OC(=O)Cn1nc(C2CC2)cc(C(F)(F)F)c1=O | -8.96 |
| Cc1cnn(CCNCC(=O)NCCOc2ccc(Cl)cc2)c1 | -11.8 |
| CNC(=O)[C@@]12CCO[C@@H]1CCN(S(=O)(=O)c1ccccc1)C2 | -74.8 |
| CC1=C(c2ccc(C)cc2)S(=O)(=O)N=C1N1CCc2ccccc21 | -7.12 |
